# Compounds with a hit are over-represented: about 4.8% of the library has one in this group of screens.
# PAFAH1B2 inh: PAFAH1B2 enzyme inhibitors, primary screen, biochemical, fluorescence polarization, human; Platelet-activating factor acetylhydrolase IB subunit alpha2 (Homo sapiens), P68402; recombinant PAFAH1B2, FP-rhodamine activity probe; inhibition, % at 3.39 µM; 340,000 tested, 1.2% active;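 active means inhibition above the mean of all tested compounds plus 3 SD, cut at about 24% in these data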;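 further: 0% = enzyme with DMSO and 100% = wells lacking PAFAH1B2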
# Target sequence (P68402 whole entry, looked up): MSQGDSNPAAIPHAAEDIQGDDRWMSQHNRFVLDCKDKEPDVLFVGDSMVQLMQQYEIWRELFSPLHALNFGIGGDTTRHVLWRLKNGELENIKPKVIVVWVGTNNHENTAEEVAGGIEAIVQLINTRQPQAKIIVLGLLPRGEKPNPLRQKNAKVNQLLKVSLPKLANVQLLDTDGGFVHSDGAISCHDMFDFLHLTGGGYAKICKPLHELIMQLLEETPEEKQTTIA
# PAFAH2 inh: PAFAH2 enzyme inhibitors, primary screen, biochemical, fluorescence polarization, human. recombinant PAFAH2, FP-rhodamine activity probe. 340,000 tested, 0.99% active. inhibition, % at 3.39 µM. Platelet-activating factor acetylhydrolase 2, cytoplasmic (Homo sapiens), Q99487;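 active means inhibition above the mean over all tested compounds plus 3 SD, cut at about 30% in these data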;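 further: inhibitors block probe labeling of enzyme so polarization drops; 0% = enzyme with DMSO and 100% = wells lacking PAFAH2 protein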
# pPAFAH FP inh: pPAFAH enzyme inhibitors, primary screen, biochemical, fluorescence polarization, human | inhibition, % at 3.39 µM | recombinant pPAFAH, FP-rhodamine probe fluorescence polarization | 330,000 tested, 1.5% active | Platelet-activating factor acetylhydrolase (Homo sapiens), Q13093;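 active means inhibition above the mean inhibition across the screen plus 3 SD, cut at about 25% in these data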;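 further: inhibitors block binding of the rhodamine activity-based probe so polarization drops; 0% = enzyme with DMSO and 100% = wells lacking pPAFAH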
# UCH37 inh: inhibitors of human UCH37 deubiquitinase, primary screen, biochemical, Ub-AMC cleavage, fluorescence. Ubiquitin carboxyl-terminal hydrolase isozyme L5 (Homo sapiens), Q9Y5K5. purified proteasome/UCH37. inhibition, % (test concentration not listed). 330,000 tested, 0.33% active;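 active means mean inhibition over replicate wells above about 20%, limit read from the data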;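 further: 0% = compound-free wells with enzyme and 100% = wells lacking proteasome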
#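 Material: human UCH37 enzyme supplied as purified proteasome complex. Measure: % inhibition of Ub-AMC cleavage fluorescence. Medium: pH 7.4 Tris-HCl (50 mM) with ovalbumin, ATP-MgCl2, DTT. Times: 30 min preincubation with enzyme, 25 min cleavage at room temperature. Detection: AMC fluorescence intensity at 355/460 nm.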
# NR3A LBD binder: binders of NR3A ligand-binding domain, primary screen, biophysical, differential scanning fluorimetry, uHTS | Glutamate receptor ionotropic, NMDA 3A (GRIN3A) ligand-binding domain | NR3A LBD differential scanning fluorimetry, Tm shift; 0% = protein alone, 100% = glycine-bound protein | Tm shift relative to glycine control, % at 25 µM | 340,000 tested, 2.5% active;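 active means melting temperature shift of at least 10% of the positive control shift, at one fixed dose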
# PAFAH1B3 inh: PAFAH1B3 enzyme inhibitors, primary screen, biochemical, fluorescence polarization, human. Platelet-activating factor acetylhydrolase IB subunit alpha1 (Homo sapiens), Q15102. recombinant PAFAH1B3, FP-rhodamine probe. inhibition, % at 3.39 µM. 340,000 tested, 0.28% active. AID 492972, 2010;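 active means inhibition above the screen-wide average of all tested compounds plus 3 SD, cut at about 25% in these data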;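 further: 0% = enzyme with DMSO only and 100% = wells lacking PAFAH1B3 protein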
# Target sequence (Q15102 whole entry, looked up): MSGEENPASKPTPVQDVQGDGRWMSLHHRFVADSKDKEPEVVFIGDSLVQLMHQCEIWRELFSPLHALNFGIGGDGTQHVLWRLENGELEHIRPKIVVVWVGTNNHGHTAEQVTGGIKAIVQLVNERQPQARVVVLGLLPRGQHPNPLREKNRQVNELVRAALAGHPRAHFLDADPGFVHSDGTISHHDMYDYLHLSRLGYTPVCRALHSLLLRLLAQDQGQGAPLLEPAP
# Numbers without * were called inactive; . = no result shown.
SMILES,PAFAH1B2 inh,PAFAH2 inh,pPAFAH FP inh,UCH37 inh,NR3A LBD binder,PAFAH1B3 inh
O=c1c2c(-c3ccc(Cl)cc3)csc2ncn1N=Cc1cccc([N+](=O)[O-])c1O,.,.,.,6,.,.
CCN(CC)S(=O)(=O)c1ccc2c(c1)nc(SC(C)C(N)=O)n2-c1ccc(OC)cc1 (centres undefined),-2,5,26*,1,6,2
Cc1cc(C)nc(NNS(=O)(=O)c2ccc(Cl)cc2)n1,26*,10,1,.,1,10
Cc1nnc(C)n1N=Cc1ccccn1,.,.,.,0,.,.
CCOC(=O)c1sc(NC(=O)Nc2ccc(Cl)cc2)cc1C,8,2,26*,.,27*,20
O=C(NN=Cc1ccco1)c1ccc(C(=O)NN=Cc2ccco2)o1,.,.,.,10,.,.
COc1cc(OC)cc(C(=O)NCC(=O)OCC(=O)c2cc(C)n(Cc3ccco3)c2C)c1,-1,-2,19,3,19*,4
FC(F)(F)c1cnc(NNC(=S)Nc2ccc(Cl)cc2)c(Cl)c1,7,-5,11,3,18*,8
C=C(C)COc1ccc(-c2n[nH]c(C)c2Oc2ccccc2OC)c(O)c1,1,1,13,35*,9,8
CCOc1ccc(N2C(=O)CC(N(C)Cc3ccccc3)C2=O)cc1 (centres undefined),3,14,-5,2,0,-4
CCOC(=O)c1sc2nc3c(SCCC#N)cc(C(=O)c4cc(F)ccc4O)cn3c(=O)c2c1C,-12,-42,-2,-4,6,-20
Cc1ccc(N2CC(=O)N(NC(=O)Nc3ccc(Cl)c(Cl)c3)CC2=O)cc1,3,-5,2,0,13*,6
O=c1cc(-c2ccc3c(c2)OCCO3)oc2ccc(Cl)cc12,3,0,1,-42,12*,2
Cc1ccsc1C=NNC(=O)C(O)c1ccccc1 (centres undefined),.,.,.,4,.,.
Cn1c(-c2ccc(Br)o2)nc2ccccc21,3,1,2,6,-8,-1
Cc1[nH]n2c(=O)c3c(nc2c1-c1cccc2ccccc12)CCC3,-1,10,6,-7,-4,4
CCC(=O)NC(c1ccc(C)cc1)c1cc(Cl)c2cccnc2c1O (centres undefined),3,5,20,1,-27,16
Cc1cc(C(=O)N/N=C/c2ccc(-c3cccc(Cl)c3Cl)o2)n[nH]1,-5,-8,1,.,13*,-14
COc1cc(C=Nn2nnnc2Nc2ccccc2)cc(OC)c1OC,.,.,.,-1,.,.
Cc1ccc2nc(NCc3ccccc3)c(C=O)c(=O)n2c1,2,-1,-2,.,14*,3
O=C(CCCN1C(=O)/C(=C/c2ccccc2)SC1=S)Nc1cccc(O)c1,3,-8,10,4,12*,5
CC1CCc2c(sc(N=CN(C)C)c2C#N)C1 (centres undefined),.,.,.,8,.,.
O=C1C2C3C=CC(C4CC34)C2C(=O)N1N=Cc1ccc([N+](=O)[O-])o1 (centres undefined),.,.,.,8,.,.
CC(CC(=O)Nc1cccc(Cl)c1Cl)=NNC(=O)c1ccccc1C,.,.,.,-1,.,.
c1ccc(-n2nnnc2NCCc2c[nH]c3ccccc23)cc1,5,-6,2,0,12*,2
SMILES,PAFAH1B2 inh,PAFAH2 inh,pPAFAH FP inh,UCH37 inh,NR3A LBD binder,PAFAH1B3 inh
CCn1c(C)c(C(C)=O)c(NCc2ccccc2)nc1=S,15,4,26*,5,14*,3
CN(C)c1ccc(-c2nc3ccccn3c2/N=C/c2ccc(Br)cc2)cc1,12,12,4,.,24*,6
O=C(Nc1ccc(N2CCCCC2)cc1)c1cccnc1,-1,8,5,29*,0,9
Cc1nc2ccccc2cc1C(=O)NN=Cc1cccs1,.,.,.,8,.,.
COc1ccc(-c2n[nH]c(C(F)(F)F)c2-c2cc3ccccc3o2)c(O)c1,-2,-7,18,-5,15*,-7
Cc1ccc(/C=N/Nc2ccc(C(=O)O)cc2)s1,2,19,26*,.,2,-1
COc1cc(C(=O)NN=Cc2cccc(Oc3ccccc3)c2)ccc1O,.,.,.,2,.,.
O=c1[nH]c(/C=C\c2cccc(Cl)c2)nc(O)c1[N+](=O)[O-],33*,5,0,11,-1,12
CN(c1cccc(NC(=O)CN(c2ccc(F)cc2)S(C)(=O)=O)c1)S(C)(=O)=O,2,-7,-5,2,-2,1
COc1cccc(-c2nc(-c3ccc(NC(=O)c4cccs4)cc3)no2)c1,-1,-7,-6,-8,15*,-4
O=C(CSc1n[nH]c(=O)[nH]c1=O)NN=C/C=C/c1ccccc1,.,.,.,6,.,.
CN1c2ccccc2C(O)=C(C(=S)Nc2ccc(F)c(Cl)c2)S1(=O)=O,10,19,-6,14,27*,-2
O=C(C[C@@H]1C/C=C\C[C@@H](Cc2ccc(F)cc2)C(=O)OCCNC1=O)N[C@H](CO)Cc1ccccc1,27*,9,3,1,-3,7
CC(=NNC(=O)c1ccco1)c1ccc(NC(=O)c2ccc(Br)o2)cc1,.,.,.,6,.,.
C/C(=N\NC(=O)c1cccc(F)c1)c1ccc(NC(=O)Cc2ccccc2)cc1,4,-1,.,.,-5,-6
Cc1cccc(C)c1Nc1nnc(SCc2nc3ccccc3c(=O)[nH]2)s1,3,2,1,-5,32*,0
CCC(=O)OCCNc1cc(Sc2nc3ccccc3s2)c2nonc2c1[N+](=O)[O-],1,14,3,13,-21,10
Cc1cc(O)c(C(=O)/C=C/c2ccc(Cl)cc2)c(=O)o1,3,7,27*,5,-3,9
CN(C)CC(=O)Nc1ccc(Oc2ccc(Cl)cc2)cc1,4,6,26*,3,4,7
FC(F)Oc1ccccc1C=Nn1cnc2ccccc21,.,.,.,8,.,.
COc1ccccc1C=NNC(=O)c1ccccc1NS(=O)(=O)c1ccc(C)cc1,.,.,.,-5,.,.
COc1ccccc1NN=C(C#N)C(=N)N1CCOCC1,.,.,.,13,.,.
COc1ccccc1C=NNc1nncc2ccccc12,.,.,.,6,.,.
CCN(CC(=O)NCc1cccs1)C(=O)CCCOc1ccc(C(C)(C)C)cc1,25*,-5,16,1,0,1
Cc1ccc(S(=O)(=O)NC(=O)Nc2ccc(N(C)C)cc2)cc1,6,0,25*,7,-1,7
COc1cc(C=NNC(N)=S)ccc1OCc1ccc(C)cc1,.,.,.,3,.,.
